How the values were obtained:
[1] = tested on: BXPC-3; assay: Cell cycle arrest in human BxPC3 cells assessed as accumulation at G1 phase at 50 uM after 24 hrs using propidium iodide staining by FACS analysis (reference value: 41 %); type: functional
How it was run: (§1)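 Cells were plated 24 h before treatment and exposed for 24 h at final 0.5, 5, 15 and 50 μM in 0.5% DMSO, against vehicle-treated controls. Cells were then trypsinised and fixed in cold ethanol for 3 h at 4 °C. They were stained in a mix of RNase (200 μg/mL) and PI (1 mg/mL) for 45 min at room temperature in the dark. Flow cytometry used 488 nm excitation and 10 000 gated cells. Phase percentages were assigned from DNA content.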

[2] = tested on: OVCAR-5; assay: Antitumor activity against human OVCAR5 cells xenografted in SCID mouse assessed as bone metastasis at 55 mg/kg, ip administered 5 consecutive days in a week for two cycles measured after 2 cycles relative to control; type: functional; details: OVCAR-5, ip, route intraperitoneal, read-out: TGI
How it was run: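 SCID mice carried OVCAR5 xenografts (10^6 cells per inoculum), 16 mice (32 tumors) per group, with ip dosing in 5% Tween 80 from a tumor volume of about 100 mm3. Caliper volume was measured twice weekly and %ΔT/ΔC derived. At termination, primary tumors were weighed and secondary metastases were scored at axillary and bone sites (n = 7−8). Two-tailed t test.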

[3] = tested on: IGROV-1; assay: Cell cycle arrest in human IGROV1 cells assessed as accumulation at >G2/M phase at 0.5 uM after 24 hrs using propidium iodide staining by FACS analysis (reference value: 21 %); type: functional; how it was run: as §1
[4] = tested on: HCT-15; assay: Growth inhibition of human HCT15 cells after 48 hrs by SRB assay; type: functional; details: HCT-15, 48 h
How it was run: (§2)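 Cells grown in RPMI 1640 with 5% heat-inactivated FCS, 2 mM L-glutamine and antibiotics, 37 °C, 5% CO2. Seeded at 3500–30000 cells/well and left 24 h before dosing. DMSO solutions added at 10-fold dilutions from 100 to 0.01 μM for 48 h. Cells TCA-fixed and SRB-stained, absorbance read at 540 nm; GI50 derived against the time-zero plate.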

[5] = tested on: HL-60(TB); assay: Growth inhibition of human HL-60(TB) cells after 48 hrs by SRB assay; type: functional; details: HL-60, 48 h
How it was run: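 Cells kept in RPMI 1640 with 5% FCS at 37 °C, 5% CO2, and seeded 24 h before dosing. Compound given from DMSO at 10-fold dilutions, 100 to 0.01 μM, for 48 h. Cells fixed with TCA, stained with SRB, absorbance read at 540 nm. GI50 taken from a time-zero plate.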

[6] = tested on: BXPC-3; assay: Cell cycle arrest in human BxPC3 cells assessed as accumulation at sub G1 phase at 0.5 uM after 24 hrs using propidium iodide staining by FACS analysis (reference value: 9 %); type: functional; how it was run: as §1
[7] = tested on: BXPC-3; assay: Induction of apoptosis in human BxPC3 cells assessed as total apoptotic death at 5 uM using annexin V/7-AAD by FACS analysis (reference value: 18 %); type: functional
How it was run: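 Cells plated 24 h before treatment, then exposed 24 h to 0.5, 5, 15 or 50 μM compound (final DMSO 0.5%); vehicle controls included. Cells scraped and stained with annexin V-FITC and 7-AAD for 15 min on ice in the dark. Flow cytometry with 488 nm excitation, 10,000 gated cells. Early apoptosis was annexin V+/7-AAD−, late was annexin V+/7-AAD+.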

[8] = tested on: DU-145; assay: Growth inhibition of human DU145 cells after 48 hrs by SRB assay; type: functional; details: DU-145, 48 h; how it was run: as §2
[9] = tested on: BXPC-3; assay: Induction of apoptosis in human BxPC3 cells assessed as late apoptosis at 0.5 uM using annexin V/7-AAD by FACS analysis (reference value: 9 %); type: functional
[10] = tested on: Mus musculus; assay: Toxicity in CD1 mouse assessed as mortality at 40 to 55 mg/kg, ip for 2 to 3 weeks; type: organism-based; parameters: route intraperitoneal; details: in vivo
How it was run: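 CD-1 (male and female) and SCID mice dosed ip at 40−55 mg/kg in 5% Tween 80 for chronic 2−3 week regimens. Deaths and body weight loss compared with vehicle (Tween 80 or Cremophor) and reference-drug groups. Weight loss, neurological, behavioral and dietary changes recorded as toxicity signs.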

[11] = tested on: PC-3; assay: Cell cycle arrest in human PC3 cells assessed as accumulation at G1 phase at 50 uM after 24 hrs using propidium iodide staining by FACS analysis (reference value: 36 %); type: functional
[12] = tested on: IGROV-1; assay: Induction of apoptosis in human IGROV1 cells assessed as late apoptosis at 5 uM using annexin V/7-AAD by FACS analysis (reference value: 5 %); type: functional
[13] = tested on: NHDF; assay: (§3) Growth inhibition of human NHDF cells after 48 hrs by SRB assay; type: cell-based; details: nhdf, 48 h; how it was run: as §2
[14] = as §3; type: cell-based; details: NHDF cells; how it was run: as §2
[15] = tested on: IGROV-1; assay: Growth inhibition of human IGROV1 cells after 48 hrs by SRB assay; type: functional; details: IGROV-1, 48 h; how it was run: as §2
[16] = tested on: PC-3; assay: Cell cycle arrest in human PC3 cells assessed as accumulation at G1 phase at 15 uM after 24 hrs using propidium iodide staining by FACS analysis (reference value: 36 %); type: functional
[17] = tested on: IGROV-1; assay: Induction of apoptosis in human IGROV1 cells assessed as cleaved caspase3 containing cells at 0.5 uM by antibody-based FACS analysis (reference value: 3.9 %); type: functional
[18] = tested on: IGROV-1; assay: Cell cycle arrest in human IGROV1 cells assessed as accumulation at >G2/M phase at 50 uM after 24 hrs using propidium iodide staining by FACS analysis (reference value: 21 %); type: functional; how it was run: as §1
[19] = tested on: PC-3; assay: Growth inhibition of human PC3 cells after 48 hrs by SRB assay; type: functional; details: PC-3, 48 h; how it was run: as §2
[20] = tested on: BXPC-3; assay: Induction of apoptosis in human BxPC3 cells assessed as healthy cells at 5 uM using annexin V/7-AAD by FACS analysis (reference value: 79 %); type: functional
[21] = Displacement of [3H]batrachotoxin benzoate from Na+ channel after 60 mins by liquid scintillation counting
How it was run: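 Na+ channel site 2 binding: vesicle preparation (150−500 μg protein) incubated 60 min with 20−25 nM [3H]BTX-B and 50 μg Leiurius quinquestriatus venom. Buffer was 130 mM choline chloride, 50 mM HEPES/Tris pH 7.4, glucose, MgSO4, KCl, BSA. Filtered on GF/C with cold washes; scintillation counting. Nonspecific binding defined with 250 μM veratridine.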

[22] = tested on: IGROV-1; assay: Induction of apoptosis in human IGROV1 cells assessed as cleaved caspase3 containing cells at 50 uM by antibody-based FACS analysis (reference value: 3.9 %); type: functional
[23] = tested on: BXPC-3; assay: Cell cycle arrest in human BxPC3 cells assessed as accumulation at G2 phase at 5 uM after 24 hrs using propidium iodide staining by FACS analysis (reference value: 12 %); type: functional; how it was run: as §1
[24] = tested on: PC-3; assay: Induction of apoptosis in human PC3 cells assessed as early apoptosis at 15 uM using annexin V/7-AAD by FACS analysis (reference value: 5 %); type: functional
[25] = read-out: LC50 (the source's name)

## CN1CCN(CCCc2ccc(C(c3ccccc3)C34CC5CC(CC(C5)C3)C4)cc2)CC1 (stereo not given)
[1]
  Activity: 31%
[2]
  inhibition in vivo at 55 mg/kg: 25%
[3]
  Activity: 20%
[4]
  GI50: 3.5 µM
  TGI: 6.35 µM
[4]; [25]
  CC50: 0.0092 µM
[5]
  GI50: 0.00402 µM
  TGI: 0.00788 µM
[5]; [25]
  CC50: 0.1 µM
[6]
  Activity: 11%
[7]
  Activity: 21%
[8]
  GI50: 3.77 µM
  TGI: 7.11 µM
[8]; [25]
  CC50: 0.1 µM
[9]
  Activity: 7%
[10]
  Activity: Non-toxic
[11]
  Activity: 29%
[12]
  Activity: 5%
[13]
  LC50: 100 µM
  TGI: 78.2 µM
[14]
  GI50 at 48 h: 9.68 µM
[15]
  GI50: 4.54 µM
  TGI: 11.9 µM
[15]; [25]
  CC50: 0.0748 µM
[16]
  Activity: 25%
[17]
  Activity: 4.2%
[18]
  Activity: 15%
[19]
  GI50: 3.43 µM
  TGI: 6.72 µM
[19]; [25]
  CC50: 0.01 µM
[20]
  Activity: 77%
[21]
  IC50: > 1 µM
[22]
  Activity: 15.8%
[23]
  Activity: 10%
[24]
  Activity: 9%
